From ChEMBL document CHEMBL5674883, “The Heterochromatin Landscape in Migrating Cells and the Importance of H3K27me3 for Associated Transcriptome Alterations” (Cells, 2018)

Tests used:
Format in all cases: cell-based
[1] = molecular target: Histone-lysine N-methyltransferase EZH2 (Mus musculus) (UniProt Q61188); test: Inhibition of EZH2 in mouse B16-F1 migrating cells assessed as fold change in H3K27me3-buffered regulated Gabre-mRNA expression at 3 uM measured by ChIP-seq analysis relative to control cells
Sequence of Histone-lysine N-methyltransferase EZH2 (Mus musculus) (Q61188 whole entry): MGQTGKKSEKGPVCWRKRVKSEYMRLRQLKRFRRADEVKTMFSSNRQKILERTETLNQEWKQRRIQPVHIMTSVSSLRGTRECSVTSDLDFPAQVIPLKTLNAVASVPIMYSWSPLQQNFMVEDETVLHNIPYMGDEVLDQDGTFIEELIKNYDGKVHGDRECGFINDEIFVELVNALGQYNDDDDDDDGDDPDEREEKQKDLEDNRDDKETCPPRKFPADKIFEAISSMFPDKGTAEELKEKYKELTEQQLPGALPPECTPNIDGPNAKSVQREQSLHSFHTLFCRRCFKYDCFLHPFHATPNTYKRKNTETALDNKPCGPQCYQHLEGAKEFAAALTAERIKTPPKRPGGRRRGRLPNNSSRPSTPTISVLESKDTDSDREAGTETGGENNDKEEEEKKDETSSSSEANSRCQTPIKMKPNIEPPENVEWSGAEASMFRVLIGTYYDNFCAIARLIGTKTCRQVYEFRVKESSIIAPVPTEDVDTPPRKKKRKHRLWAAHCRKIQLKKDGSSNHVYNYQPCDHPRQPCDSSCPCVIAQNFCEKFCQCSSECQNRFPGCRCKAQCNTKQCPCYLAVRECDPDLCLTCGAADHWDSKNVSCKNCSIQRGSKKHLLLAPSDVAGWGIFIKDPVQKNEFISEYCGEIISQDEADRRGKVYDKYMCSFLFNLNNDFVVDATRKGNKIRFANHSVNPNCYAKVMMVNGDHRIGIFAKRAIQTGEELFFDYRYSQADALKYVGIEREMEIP
Procedure, shortened: (§1)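 Confluent B16-F1 cells on fibronectin-coated plates, cultured at 37 °C and 7% CO2, were scratched at multiple sites to induce migration. They were then held 3 h in growth medium containing 3 µM GSK343, with the inhibitor added 3 h before lysis. Unscratched cells served as controls. Poly A mRNA was analysed by RNA-seq (n=3 GSK343, n=5 controls). Linear models removed batch effects, and buffered genes were those altered only under GSK343 (FDR <0.05, fold change >1.3).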

[2] = molecular target: Histone-lysine N-methyltransferase EZH2 (Mus musculus) (UniProt Q61188); test: Inhibition of EZH2 in mouse B16-F1 migrating cells assessed as fold change in H3K27me3-dependent regulated Ccno-mRNA expression at 3 uM measured by ChIP-seq analysis relative to control cells
Procedure, shortened: (§2)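 Confluent B16-F1 cells on fibronectin-coated plates were scratched at multiple sites, washed once with DMEM and left to migrate 3 h in growth medium (37 °C, 7% CO2); unscratched cells served as control. GSK343 (3 µM) was added 3 h before lysis. Poly A mRNA was sequenced (RNA-seq), with 5 replicates for untreated and 3 for treated cells. Differential expression was called by linear model with batch correction, at FDR <0.05 and fold change ≥1.3.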

[3] = molecular target: Histone-lysine N-methyltransferase EZH2 (Mus musculus) (UniProt Q61188); test: Inhibition of EZH2 in mouse B16-F1 migrating cells assessed as fold change in H3K27me3-independent regulated Dlx6-mRNA expression at 3 uM measured by […] analysis relative to control cells; procedure, shortened: as §2
[4] = molecular target: Histone-lysine N-methyltransferase EZH2 (Mus musculus) (UniProt Q61188); test: Inhibition of EZH2 in mouse B16-F1 migrating cells assessed as fold change in H3K27me3-buffered regulated Tead4-mRNA expression at 3 uM measured by […] analysis relative to control cells; procedure, shortened: as §2
[5] = molecular target: Histone-lysine N-methyltransferase EZH2 (Mus musculus) (UniProt Q61188); test: Inhibition of EZH2 in mouse B16-F1 migrating cells assessed as fold change in H3K27me3-independent regulated Bnip3-mRNA expression at 3 uM measured by […] analysis relative to control cells; procedure, shortened: as §2
[6] = molecular target: Histone-lysine N-methyltransferase EZH2 (Mus musculus) (UniProt Q61188); test: Inhibition of EZH2 in mouse B16-F1 migrating cells assessed as fold change in H3K27me3-buffered regulated Cntrob-mRNA expression at 3 uM measured by […] analysis relative to control cells; procedure, shortened: as §1
[7] = molecular target: Histone-lysine N-methyltransferase EZH2 (Mus musculus) (UniProt Q61188); test: Inhibition of EZH2 in mouse B16-F1 migrating cells assessed as fold change in H3K27me3-independent regulated Skil-mRNA expression at 3 uM measured by […] analysis relative to control cells; procedure, shortened: as §2
[8] = molecular target: Histone-lysine N-methyltransferase EZH2 (Mus musculus) (UniProt Q61188); test: Inhibition of EZH2 in mouse B16-F1 migrating cells assessed as fold change in H3K27me3-buffered regulated Fam184b-mRNA expression at 3 uM measured by […] analysis relative to control cells; procedure, shortened: as §1
[9] = molecular target: Histone-lysine N-methyltransferase EZH2 (Mus musculus) (UniProt Q61188); test: Inhibition of EZH2 in mouse B16-F1 migrating cells assessed as fold change in H3K27me3-buffered regulated Dzip3-mRNA expression at 3 uM measured by […] analysis relative to control cells; procedure, shortened: as §1
[10] = molecular target: Histone-lysine N-methyltransferase EZH2 (Mus musculus) (UniProt Q61188); test: Inhibition of EZH2 in mouse B16-F1 migrating cells assessed as fold change in H3K27me3-buffered regulated Mef2d-mRNA expression at 3 uM measured by […] analysis relative to control cells; procedure, shortened: as §1
[11] = molecular target: Histone-lysine N-methyltransferase EZH2 (Mus musculus) (UniProt Q61188); test: Inhibition of EZH2 in mouse B16-F1 migrating cells assessed as fold change in H3K27me3-buffered regulated Rhbdf2-mRNA expression at 3 uM measured by […] analysis relative to control cells; procedure, shortened: as §1
[12] = molecular target: Histone-lysine N-methyltransferase EZH2 (Mus musculus) (UniProt Q61188); test: Inhibition of EZH2 in mouse B16-F1 migrating cells assessed as fold change in H3K27me3-independent regulated Ltbp1-mRNA expression at 3 uM measured by […] analysis relative to control cells; procedure, shortened: as §2
[13] = molecular target: Histone-lysine N-methyltransferase EZH2 (Mus musculus) (UniProt Q61188); test: Inhibition of EZH2 in mouse B16-F1 migrating cells assessed as fold change in H3K27me3-buffered regulated 4930503L19Rik-mRNA expression at 3 uM measured by […] analysis relative to control cells; procedure, shortened: as §1
[14] = molecular target: T1, RNA polymerase II (Mus musculus) (UniProt P08775+Q8CFI7+P97760+A0A3Q4L2S8+Q80UW8+P61219+P62488+Q923G2+P60898+O08740+Q63871+P62876); test: Inhibition of RNA polymerase II in mouse B16-F1 migrating cells assessed as fold change in Ets1-RNA stability at 0.1 mM measured by […] analysis relative to control cells
Procedure, shortened: (§3)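 Mouse B16-F1 melanoma cells grown to confluence on fibronectin in DMEM/10% FCS at 37 °C, 7% CO2. Migration induced by multiple scratches and 3 h incubation; unscratched controls. DRB 0.1 mM added 3 h before lysis. RNA from poly A-selected mRNA was sequenced (RNA-seq, three replicates per DRB group). Fold change computed for DRB-treated migrating vs DRB-treated control cells; cutoffs fold change >1.3, FDR <0.05.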

[15] = molecular target: T1, RNA polymerase II (Mus musculus); test: Inhibition of RNA polymerase II in mouse B16-F1 migrating cells assessed as fold change in Eif2s3x-RNA stability at 0.1 mM measured by […] analysis relative to control cells; procedure, shortened: as §3
[16] = molecular target: T1, RNA polymerase II (Mus musculus); test: Inhibition of RNA polymerase II in mouse B16-F1 migrating cells assessed as fold change in Ikzf4-RNA stability at 0.1 mM measured by ChIP-seq analysis relative to control cells
[17] = molecular target: T1, RNA polymerase II (Mus musculus); test: Inhibition of RNA polymerase II in mouse B16-F1 migrating cells assessed as fold change in Rassf2-RNA stability at 0.1 mM measured by […] analysis relative to control cells
[18] = molecular target: T1, RNA polymerase II (Mus musculus); test: Inhibition of RNA polymerase II in mouse B16-F1 migrating cells assessed as fold change in Arpc4-RNA stability at 0.1 mM measured by […] analysis relative to control cells
[19] = molecular target: T1, RNA polymerase II (Mus musculus); test: Inhibition of RNA polymerase II in mouse B16-F1 migrating cells assessed as fold change in Cbx1-RNA stability at 0.1 mM measured by […] analysis relative to control cells
[20] = molecular target: T1, RNA polymerase II (Mus musculus); test: Inhibition of RNA polymerase II in mouse B16-F1 migrating cells assessed as fold change in Nek7-RNA stability at 0.1 mM measured by ChIP-seq analysis relative to control cells
[21] = molecular target: T1, RNA polymerase II (Mus musculus); test: Inhibition of RNA polymerase II in mouse B16-F1 migrating cells assessed as fold change in Brd2-RNA stability at 0.1 mM measured by […] analysis relative to control cells
[22] = molecular target: T1, RNA polymerase II (Mus musculus); test: Inhibition of RNA polymerase II in mouse B16-F1 migrating cells assessed as fold change in Nrp1-RNA stability at 0.1 mM measured by […] analysis relative to control cells
[23] = molecular target: T1, RNA polymerase II (Mus musculus); test: Inhibition of RNA polymerase II in mouse B16-F1 migrating cells assessed as fold change in Cd2ap-RNA stability at 0.1 mM measured by […] analysis relative to control cells; procedure, shortened: as §3
[24] = molecular target: T1, RNA polymerase II (Mus musculus); test: Inhibition of RNA polymerase II in mouse B16-F1 migrating cells assessed as fold change in Higd1a-RNA stability at 0.1 mM measured by ChIP-seq analysis relative to control cells

**Q.** Which results are given for `CCCc1cc(C)[nH]c(=O)c1CNC(=O)c1cc(-c2ccnc(N3CCN(C)CC3)c2)cc2c1cnn2C(C)C`?
**A.** log2FC [1]: -0.84; log2FC [2]: 1.02; log2FC [3]: -0.86; log2FC [4]: 0.38; log2FC [5]: 0.68; log2FC [6]: -0.42; log2FC [7]: 0.42; log2FC [8]: -0.72; log2FC [9]: -0.4; log2FC [10]: 0.41; log2FC [11]: -0.57; log2FC [12]: 1.19; log2FC [13]: -0.64

**Q.** Which results are given for `OC[C@H]1O[C@@H](n2cnc3cc(Cl)c(Cl)cc32)[C@H](O)[C@@H]1O`?
**A.** log2FC [14]: -0.65; log2FC [15]: -0.51; log2FC [16]: 0.93; log2FC [17]: -0.48; log2FC [18]: 0.44; log2FC [19]: -0.56; log2FC [20]: -0.66; log2FC [21]: -0.66; log2FC [22]: -0.73; log2FC [23]: -0.57; log2FC [24]: 0.77
